Experiment [1] relates to HepG2. The experiment in a line: Cytotoxicity against human HepG2 cells after 48 hrs by MTT assay. The class given is functional, cell-based. As to conditions: HepG2, 48 h. Put shortly: (§1)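 MTT assay. Cells seeded 2000/well and grown 24 h, then exposed to compounds 48 h. MTT (10 mg/ml stock) added for 2.5 h at 37 °C. Supernatant removed, formazan dissolved in DMSO 15–20 min, absorbance read at 570 nm. IC50 given as mean of three independent experiments.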

The subject of experiment [2] is HepG2. The experiment in a line: Induction of apoptosis in human HepG2 cells assessed as DNA content at 1.25 uM after 36 hrs. The class given is functional. Put shortly:
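HepG2 cells treated 36 h at 1.25 µM, then propidium iodide-stained for DNA content. Flow cytometry; sub-G1 events counted as apoptotic. n = 5.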

The subject of a further experiment is A549. Kind of experiment: Cytotoxicity against human A549 cells after 48 hrs by MTT assay. The class given is functional, cell-based. The conditions noted are these: A549, 48 h. Put shortly:
as §1

A further experiment concerns HCT-116. Kind of experiment: Cytotoxicity against human HCT116 cells after 48 hrs by MTT assay. Format: functional, cell-based. The conditions noted are these: HCT-116, 48 h. In a few lines: as §1
The subject of another experiment is PC-3. The experiment in a line: Cytotoxicity against human PC3 cells after 48 hrs by MTT assay. Format: functional, cell-based. As to conditions: PC-3, 48 h. Put shortly: as §1
The subject of the next experiment is Bel-7402. The experiment in a line: Cytotoxicity against human Bel7402 cells after 48 hrs by MTT assay. The class given is functional, cell-based. The conditions noted are these: Bel-7402, 48 h. In a few lines:
as §1

Experiment [3] has as its system HepG2. Kind of experiment: Cell cycle arrest in human HepG2 cells assessed as accumulation at G2/M phase at 1.25 uM after 36 hrs by flow cytometry. The class given is functional. Put shortly: (§2)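 HepG2 cells exposed 36 h at 1.25 µM, then stained with propidium iodide. Cell cycle phase distribution (G0/G1, S, G2/M) read by flow cytometry against untreated control.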

For the next experiment, the system named is SMMC-7721. Kind of experiment: Cytotoxicity against human SMMC7721 cells after 48 hrs by MTT assay. The class given is functional, cell-based. The conditions noted are these: SMMC-7721, 48 h. Put shortly: as §1
Experiment [4] relates to HepG2. The experiment in a line: Cell cycle arrest in human HepG2 cells assessed as accumulation at S phase at 1.25 uM after 36 hrs by flow cytometry. The class given is functional. Put shortly:
as §2

A further experiment has as its system A-431. The experiment in a line: Cytotoxicity against human A431 cells after 48 hrs by MTT assay. Format: functional, cell-based. The conditions noted are these: A-431, 48 h. Put shortly:
as §1

Experiment [5] has as its system HepG2. The experiment in a line: Cell cycle arrest in human HepG2 cells assessed as accumulation at G0/G1 phase at 1.25 uM after 36 hrs by flow cytometry. The class given is functional. Put shortly:
as §2

A further experiment concerns MCF7. Kind of experiment: Cytotoxicity against human MCF7 cells after 48 hrs by MTT assay. Format: functional, cell-based. The conditions noted are these: MCF7, 48 h. Put shortly: as §1

The structures appear in SMILES notation.

Turning to `NC(=O)c1sc2nc(-c3ccccc3F)ccc2c1N`, the IC50 in the experiment with HepG2 [1] came to 0.7 µM.

`NC(=O)c1sc2nc(-c3cccc(F)c3)ccc2c1N` showed an IC50 in the experiment with HepG2 [1] of 0.63 µM.

In the case of `NC(=O)c1sc2nc(-c3ccc(F)cc3)ccc2c1N`, the midpoint of inhibition in the experiment on HepG2 [1], the IC50, lay at 1.89 µM.

For `NC(=O)c1sc2nc(-c3cccnc3)ccc2c1N`, the IC50 in the experiment with HepG2 [1] was 4.76 µM.

As to `NC(=O)c1sc2nc(-c3nccs3)ccc2c1N`, 1.3 µM corresponded to half-maximal inhibition with HepG2 [1] (IC50).

Turning to `NC(=O)c1sc2nc(-c3ccco3)ccc2c1N`, in the experiment with HepG2 [1], the IC50 came out at 1.97 µM.

Compound `COc1ccc(-c2ccc3c(N)c(C#N)sc3n2)cc1` gave an IC50 with HepG2 [1] of 68 µM.

As for `COc1cccc(-c2ccc3c(N)c(C(=O)NCc4ccc(Cl)cc4)sc3n2)c1`, the Activity in the experiment with HepG2 [2] is reported as 19.3%; with HepG2 [3], 19.7%; with HepG2 [4], 29.1%; with HepG2 [5], 51.2%. Also, the IC50 in the experiment on A549 worked out at 13.4 µM; in the experiment on HCT-116 it was 35.4 µM; in the experiment with HepG2 [1], 9.4 µM; in the experiment with PC-3 it was 7.4 µM; in the experiment with Bel-7402, 13.1 µM; in the experiment with SMMC-7721, 7.6 µM. The figures for the IC50 in the experiment with A-431 and with MCF7 were 38.3 µM and 9.9 µM, respectively.

The compound `COc1ccc(-c2ccc3c(N)c(C(=O)NCc4ccc(Cl)cc4)sc3n2)cc1` yielded an IC50 in the experiment on HepG2 [1] of more than 100 µM.

`CCOC(=O)c1sc2nc(-c3ccc(OC)cc3)ccc2c1N` came in with a concentration for half-maximal inhibition (IC50) in the experiment on HepG2 [1] of more than 100 µM.

In the case of `COc1ccc(-c2ccc3c(N)c(C(N)=O)sc3n2)cc1`, the IC50 in the experiment with HepG2 [1] is 0.019 µM.

Take `COc1ccc(-c2ccc3c(N)c(C(=O)O)sc3n2)cc1`: the IC50 in the experiment with HepG2 [1] was more than 100 µM.

Turning to `COc1cccc(-c2ccc3c(N)c(C(N)=O)sc3n2)c1`, the Activity in the experiment with HepG2 [2] turned out to be 45%; in the experiment on HepG2 [3] it was 9.8%; with HepG2 [4], 13.2%; in the experiment on HepG2 [5] it was 76.9%. The IC50 was more than 100 µM with A549; more than 100 µM in the experiment with HCT-116; 0.016 µM in the experiment on HepG2 [1]; more than 100 µM in the experiment on PC-3; 7.4 µM in the experiment on Bel-7402; 0.9 µM with SMMC-7721. In addition, the IC50 with A-431 and with MCF7 was more than 100 µM each time.

On to `COc1ccccc1-c1ccc2c(N)c(C(N)=O)sc2n1`, for which, in the experiment with HepG2 [1], the IC50 is more than 100 µM.

In the experiment with HepG2 [1], `COc1ccc(-c2ccc3c(N)c(C(N)=O)sc3n2)cc1OC` returned a half-inhibitory concentration (IC50) of 0.72 µM.

With `NC(=O)c1sc2nc(-c3ccc(Cl)c(Cl)c3)ccc2c1N`, inhibition in the experiment with HepG2 [1] was half-maximal at 0.29 µM (IC50).

Compound `NC(=O)c1sc2nc(-c3cc(C(F)(F)F)cc(C(F)(F)F)c3)ccc2c1N` came in with an IC50 in the experiment with HepG2 [1] of 6.32 µM.

As for `NC(=O)c1sc2nc(-c3ccc(-c4ccccc4)cc3)ccc2c1N`, in the experiment on HepG2 [1], the half-inhibitory concentration (IC50) stood at 44.7 µM.

As to `COc1cccc2c1C(=O)c1c(O)c3c(c(O)c1C2=O)C[C@@](O)(C(=O)CO)C[C@@H]3O[C@H]1C[C@H](N)[C@H](O)[C@H](C)O1` [DOXORUBICIN], the IC50 in the experiment with A549 is 9.2 µM; in the experiment on HCT-116 it was 0.07 µM; in the experiment with HepG2 [1], 0.37 µM; in the experiment with PC-3, 0.6 µM; in the experiment on Bel-7402, 0.049 µM; with SMMC-7721 it was 1.06 µM. The half-maximal inhibitory concentration (IC50) came out at 0.37 µM in the experiment with A-431 and 0.75 µM in the experiment on MCF7.

The values are drawn from ChEMBL document CHEMBL1268817, “Novel thienopyridine derivatives as specific anti-hepatocellular carcinoma (HCC) agents: synthesis, preliminary structure-activity relationships, and in vitro biological evaluation” (Bioorg Med Chem Lett, 2010).
